Sequences and labels used below:
B1: tRNA (parent)
chain: GUUCCGUUGGCGUAAUGGUAACGCGUCUCCCUCCUAAGGAGAAGACUGCGGGUUCGAGUCCCGUACGGAACG

This sample holds only a part of the variants without activity.

In this data set the parent is B1. Kind of data set: yeast fitness relative to wild type (ratio to wild type); higher = fitter; tRNA-Arg(CCU), competitive growth, 37 C, YPD. A digest of the protocol:
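Amplicons of the tRNA-Arg(CCU) gene were sequenced, 100-nucleotide paired-end, from the start population and from each end population of a pooled yeast competition. The competition, in six parallel replicates, lasted 24 hours in YPD at 37°C. Fitness relative to wild type was calculated from changes in genotype frequencies. Genotypes had to have ≥ 100 starting reads, and estimates < 0.5 were set to 0.5.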
Consider GUUUCGUUGGCGUUAUGGUAACGCGUCUCCCUCCUAAGGAGAAGACUGCGGGUUCGAGUCCCGUACGGUACG, for which the yeast fitness is 0.651.
With GUUUCGUUGGCGUAUUGGUAACGCGUCCCCCUCCUAAGGAGAAGACUGCGGGUUCGAGUCCCGUACGGAACG the figure was 0.55.
The same measure for GUUGCGUUGGCGUAAUGGUAACGCGUCUCCCUCCUAAGGAGAAGACUGCGGGAUCGAGUCCCGUCCGGAACG: ≤ 0.5; for GUUUCGUUGGCGUCAUGGUAACGCGUCUCCCUCCUAAGGAGAAAACUGCGGGUACGAGUCCCGUACGGAUCG: ≤ 0.5.
As for GUUGCGUUGGCGUAAUGGUAACGCGUCACCCUCCUAAGAAGAAGACUGCGGGUUCGAGUCCCGUUCGAAACG, the yeast fitness was ≤ 0.5.
Turning to GUUGCGUUGGCGUAAUGGUAACGCGUCUCCCACGUAAGGACAAGACUGCGGGUUCGAGUCCCGUACGAAACG, the yeast fitness is ≤ 0.5.
Regarding GUUGCGUUGGCGUAAUGGUAACGCGUCUCCCUCCCAAGGAGAAGACUGCGGGUUAGAGUCCCGUACGGUACG, the yeast fitness is ≤ 0.5.
With GUUUCGUUGGCGUAAUGGUGACGCGUCUCCCGCCUAAGGAGACGUCUGCGGGUUCGAGUCCCGUACGGAACG the figure was ≤ 0.5.
With GUUUCGUUGGCGUGAUGGUAACGCGUCUCCCUCCUAAGGAGAAGACUCCGGGUUCGAGUCCCGUACGGAACG the figure was 0.659.
As for GUUGCGUUGGCGUAAUGGUAACGCGUCUCCCUCCCAAGGAGAAGACUGUGGGUUCGAGUCCCGUACGGAACG, the yeast fitness turned out to be 0.533.
With GUUGCGUUGGCGUAAUGGUAACGCGCCUCCCUCCUAAGGUGAAGACUGUGGGUUCGAGUCCCGUACGGAACG the figure was ≤ 0.5; with GUUUCGUUGGCGUAGUGGUAACCCGUCUCCCUCCUAUGGAGAAGACUGUGGGUUCGAGUCCCGUUCGGAACG, 0.525; with GUUUCGUUGGCGUAUUGGUAACGCGUCUCCCUCCUAAGGAGAAGACUGCGGGUUCGAGUCCCGUACGGAACG, 0.89.
With GUUUCGUUGGCGUAGUGGUAACGCGUCUCCCUCCUAAGGAGAAGACUGCGGGUUCGAGUCCCGUACGGAACG the figure was 0.997.
With GUUGCGUUGGCGUAAUGGUAACGCGUCUCCCUCCUAAGGAGAAGACUGCGGGAUCGAGUCCCCUACGGAACG the figure was ≤ 0.5; with GUUUCGUUGGCGUAAUGGUUACGCGUCUCCCUCCUAAGGAGAAGACUGCGGGUUCGAGUCCCGUACGGAACG, 0.988.
GUUUCGUUGGCGUAAUGGUGACGCGUCUCCCUCCUAAGGAGAAGACUGCGGGUUCGAGUCCCGUACGGAACG: the yeast fitness came out at 0.979.
With GUUUCGUUGGCGUAGUGGUAACCCGUCUCCCUCCUAUGGAGAAGACUGCGGGUUCGAGUCACGUACGGAACG the figure was ≤ 0.5.
The same measure for GUUUCGUUGGCGUGAUGGUAACGCGUCUCCCUCCUAAGGAGAAGACUGCGGGUUCGAGUCCCGUACGGAUCG: 0.787; for GUUUCGUUGGCGUAAUGGUCACGCGUCUCCCUCGUGAGGAGAAGACUGCGGGUUCGAGUCCCGUUCGGAACG: ≤ 0.5; for GUUUCGUUGGCGUACUGGUAACGCGUCUCGCUCCUAAGGAGAAGACUGCGGAUUCGAGUCCCGUCCGGAACG: ≤ 0.5.
With GUUGCGUUGGCGUAAUGGUAACGCGUCUCCCGUCUAUGGAGAAGACUGCGGGUUCGAGUCCCGUGCGGAACG the figure was ≤ 0.5; with GUUUCGUUGGCGUACUGGUAACGCGUCUGGCUCCUAAGGAGACGACUGCGGGUUCGAGUCCCGUACGGAACG, ≤ 0.5; with GUUUCGUUGGCGUGAUGGUAACGCGUCUACCUCCUAAGGAGAAGACUGCGGGUUCGAGUCCCGUACGGAACG, ≤ 0.5.
As for GUUUCGUUGGCGUAAUGGUCACGCGGCUCCCUCCUAAGGAGAAGACUGCGGGUUCGAGUCCCGUACGGAACG, the yeast fitness turned out to be 0.552.
The same measure for GUUGCGUUGGCGUAAUGGUAACGCGUCUCCCUCCCAAGGAGAAGACUGCGGGUUGGAGUCCCGUACGGAACG: ≤ 0.5.
With GUUUCGUUGGCGUUAUGGUAAUGCGUCUCCCUCCUAAGGUGAACACUGCGGGUUCGCGUCCCGUACGGAACG the figure was ≤ 0.5.
On to GUUGCGUUGGCGUAAUGGUAACGCGUCUCCCUCCUAAGGAGAAGACCGCGGGUUCGAGGCCCGUACGGAACG, for which the yeast fitness is ≤ 0.5.
The same measure for GUUUCGUUGGCGUGAUGGUAACGCGUCUCCCUCCUAAGGAGAAGAGUGCGGGUUCGAGUCCCGUACGGAACG: 0.659; for GUUUCGUUGGCGUACUGGUAACGCGUCUCCCUCCUAAGGAGAAGACUGCGGGUUCGAGUCCCAUACGGAACG: ≤ 0.5.
For the variant GUUGCGUUGGCGUAAUGGUAACGCGUCUCCCUCCUAAGGAGAAGACGGCGGGUUCGAGACCCGUAAGGAACG, the yeast fitness is ≤ 0.5.
With GUUGCGUUGGCGUAAUGGUAACGCGGCUCCCUCCUAAGGAGAAGACUGCGGGUUCGAGUCCCGUACGGAACG the figure was 0.856; with GUUGCGUUGGCGUAAUGGUAACGCGUCUCCCUCCUAAGGAGAAGACUGCGGGUUCGAGUCCCGCACGCAACG, 0.632.
With GUUGCGUUGGCGUAAUGGUAACGCGUCUCCCUCCUAAGGAGAAGACUGCGGGUUCGAGGCCCGUACGGAACG the figure was 0.653; with GUUUCGUUGGCGUACUGGUAACGCGUCUCCCUCCUAAGGAGAAGACUGCGCGUUCGGGUCCCGUACGGAACG, ≤ 0.5.
With GUUUCGUUGGCGUGAUGGUAACGCGUCUCCCUCAUAAGGAGAAGACUGCGGGUUCGAGUCCCGUACGGAACG, the yeast fitness is ≤ 0.5.
The same measure for GUUUCGUUGGCGUAUUGGUCACACGUCUCCCUCCUAAGGAGAAGACUGCCGGUUCGAGUCCCGUACGGAACG: ≤ 0.5; for GUUUCGUUGGCGUAAUGGUUACGCGUGUCGCCCCUAAGGAGAGGACUGCGGGUUCGAGUCCCGUCCGCAACG: ≤ 0.5.
The same measure for GUUUCGUUGGCGUCAUGGUAACGCGUCUCCCUCCUAAGGAGAAGACUGCGGGUUUGACUCCCGUACGGAACG: 0.595.
Consider GUUGCGUUGGCGUAAUGGUAACGCGUCUCCCCCCUAAGGAGAAGUCUGCGGGUUCGAGUCCCGUACGGAACG, for which the yeast fitness turned out to be 0.537.
The same measure for GUUUCGUUGGCGUACUGGUAACGCGUCUCCCUCCUAAGGAAAAGACUGCGGGUUCGAGUCCCCUACGGAACG: ≤ 0.5; for GUUUCGUUGGCGUAAUGGUGACGCGUCUCCCUCCUAAGGAGAAGACUGCGGGUUCGAGUCCCGUACGGCACG: 0.817; for GUUUCGUUGGCGUAAUGGUUACGCGUCUUCCUCCUAAGGAGAAGACUGCGGGUUCGAGUCCCGUACGGAACG: ≤ 0.5.
The same measure for GUUUCGUUGGCGUAUUGGUAACGCGUCUCCCUCCUAAGGAGCAGACUGCGGGUUCGUGUCCCGUACGGAACG: ≤ 0.5; for GUUUCGUUGGCGUGGUGGUAAUGCGUCUCCCUCCUAAGGAGAAGAUUGCGGGUUCGAGUCCCGUACGGAUCG: ≤ 0.5.
The same measure for GUUUCGUUGGCGUAUUGGUAACGCGUCCCCCUCCUAAGGAGAAGACUGCGGGUUCGGGUCCCGUACGGAACG: ≤ 0.5; for GUUUCGUUGGCGUAAUGGUUACGCGUCUCCCUCCUAAGGUGAAGACUGCGGGUUCGAGUCCCGUACCGAACG: ≤ 0.5.
Regarding GUUUCGUUGGCGUGAUGGUAACGCGUCUCCCUCCUAAGGAGAAGCCUGCGGGUUCGAGUCCCCUACGGAACG, the yeast fitness is ≤ 0.5.
With GUUUCGUUGGCGUAAUGGUCACGCGUCUCCCUCCUAAGGAGAAGAUUGCGGGUUCGAGUCCCGUACGGAGCG the figure was ≤ 0.5; with GUUUCGUUGGCGUAUUGGUAACGCGUCUCCCUCCUAAGGAGAAGACUGCGGGUUCGAGUCCCGUACGAAACG, ≤ 0.5; with GUUUCGUUGGCGUAAUGGUGACGCGUCUCACUCCUAAGGAGAAGACUGCGGGUUCGAGUCCCGUACGGAACG, 0.81.
With GUUGCGUUGGCGUAAUGGUAACGCGUCUCCCACCUAAGGAGAAGACUGCGGGUUCGAGUCCCGUACGGAACG the figure was 0.864; with GUUGCGUUGGCGUAAUGGUAACGCGUCUCCCCCCUAAGGAGAAGACUGCGGGUUCGAGUCCCGUACGGAACG, 0.944; with GUUUCGUUGGCGUUAUGGUACCGCGUCUCCCUCCUAAGGAGAAGCCUGCGGGUUCGAGUCCCGUACGGUACG, ≤ 0.5.
With GUUUCGUUGGCGUAUUGGUAACGCGUCUCCCUCCUAAGGAGAAGACUGCGGGUUCGAGUCCCGUAUGGAACG the figure was 0.649; with GUUUCGUUGGCGUGAUGGUAACGCGUCUCCCUCCUAAGGAGAAGCCUGCGGGUUCGAGUCCCGUACGGAACG, 0.542; with GUUUCGUUGGCGUUAUGGUAACGCGUCUCCCUCCUAAGGAGAAGACUGCGGGUUCGAGUCCCGUACGGAACG, 0.611.
For GUUUCGUUGGCGUAAUGGUCACGCGUCUCACUCCUAAGGAGAAGACUGCGGGUUAGAGUCCCGUACAGAACG, the yeast fitness worked out at 0.53.
With GUUUCGUUGGCGUCAUGGUAACGCGUCUCCCUCCUAAGCAGAAGACUGCGGGUUCGAGUCCCGUACGGAACG the figure was ≤ 0.5; with GUUUCGUUGGCGUACUGGUAACGCGUCUCGCUCCUAAGGAGAAGACUGCGGGUUCGAGUCCCGUACGGCGCG, ≤ 0.5.
With GUUUCGUUGGCGUAGUGGUAACCCGUCUCCCUCCUAUGGAGAAGACUGCGGGUUCGAGUCCCGUACGGAACG the figure was ≤ 0.5.
With GUUGCGUUGGCGUAAUGGUAACGCGUCACCGUCCUAAGGAGAAGACUGCGGGUUCGGGUCCUGUACGGAACG the figure was 0.532.
GUUUCGUUGGCGUACUGGUAACGCGUCUCCCUCCUAAGGAGAAGAUUGCGGGUUCGAGUCCCGUACGGAACG: the yeast fitness was found to be 0.7.
On to GUUGCGUUGGCGUAAUGGUAACGCGUCUCCCUCCUAAGGAGAAGACUGCGGGCUCGAGUCCCGUACGGAACG, for which the yeast fitness was determined as 0.776.
Turning to GUUUCGUUGGCGUACUGGUAACGCGUCUCCCUCCUAAGGAGAAGACUGCGGGUUCGAGUCCCGUACGGAUCG, the yeast fitness worked out at 0.573.
As to GUUUCGUUGGCGUGAUGGUCACGCGUCUCCCUCUUAAGGAGAAGACUGCGGGUUUGAGUCCCGUACGGAACG, the yeast fitness was ≤ 0.5.
The same measure for GUUUCGUUGGCGUAUAGGUAACCCAUCUCCCUCCUAAGGAGAAGACUGCGGGUUCGUGUCCCGUACGGUACG: ≤ 0.5; for GUUUCGUUGGCGUAAUGGUGACGCGUCUCCCUCCUAAGGAGAAGUCUGCGGGUUCGAGUCAUGUACGGAACG: 0.546; for GUUGCGUUGGCGUAAUGGUAACGCGUCUCCCUCCUAAGGAGAAGACUGCGGGUUCGAGCCCCGUACGGCACG: 0.778.
Regarding GUUUCGUUGGCGUAGUGGUAACACGUCUCCCUCGUAAGGAGAAGACUGCGGGUUCGAGUCCCGUACGGAACG, the yeast fitness is ≤ 0.5.
Turning to GUUUCGUUGGCGUACUGGUAACGCGUCUCCCUCCUAAGGAGAGAACAGGGGGUUCGAGUCCCGUACGGAACG, the yeast fitness is ≤ 0.5.
In the case of GUUGCGUUGGCGUAAUGGUAACGCGUCCCCCUCCUAAGGAGAAGACUGCGGGUUCGAGUCCCGUAUGGAACG, the yeast fitness was 0.524.
Turning to GUUUCGUUGGCGUAUUGGUAACGCGUCUCCCUCCUAAGGAGAAGGCUGCGGGUUCGAGUCCGGUACGGAACG, the yeast fitness is ≤ 0.5.
With GUUUCGUUGGCGUGAUGGUAACGCGUCUCCCUCCUAAGGUGAAGACUGCGGGUUCGAGUCCCGUACGGAACG the figure was 0.593.
The same measure for GUUUCGUUGGCGUAAUGGUGACGCGUCCCCUUCCUAAGGAGAAGACUGCCGGUUUGAGUGCCAUAUGGAACG: 0.508.

For the origin of these results see the RNAGym collection of RNA variant scans (doi:10.1126/science.aae0568).
